Source: ChEMBL document CHEMBL1129598, “Design, synthesis, and in vitro evaluation of cyclic nitrones as free radical traps for the treatment of stroke” (J Med Chem, 1996)
pIC50: −log10 of the molar value.

Experiments:
[1] = In vitro inhibition of oxidation of soybean phosphatidylcholine liposomes using lipid peroxidation assay.; type: functional, Glycine max
Procedure, shortened: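 Soybean phosphatidylcholine liposomes were oxidised with an Fe²⁺/Fe³⁺ mixture to start peroxidation, with test agent present, and oxidation products were then analysed. A reference cyclic nitrone was run as an internal standard in each experiment. Runs were rejected if its value deviated by more than 15% from its established value.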

[2] = lipophilicity of the compound.; type: physicochemical; details: reversed-phase HPLC
Procedure, shortened: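 Lipophilicity was measured by reversed-phase HPLC as log k′_w. Samples at 0.5 mg/mL in MeOH were run on a C18 column (15 cm × 4.6 mm, 5 µm). Elution used 32–62% MeOH in pH 7.4 phosphate buffer, at three MeOH levels per compound.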

| pIC50 [1] | Log K'W [2] | Compound |
| --- | --- | --- |
| 2.78 | 1.9 | CC1(C)Cc2ccccc2C=[N+]1[O-] |
| 1.84 |  | CC(C)(C)/[N+]([O-])=C/c1ccccc1 |
| 3.14 | 2.99 | [O-][N+]1=Cc2ccccc2CCC12CCCCC2 |
| 3.09 | 0.68 | CC1(C)c2cc(O)ccc2C=[N+]1[O-] |
| 2.80 | 1.57 | CC1(C)Cc2sccc2C=[N+]1[O-] |
| 3.51 | 1.98 | [O-][N+]1=Cc2ccccc2CCC12CCOCC2 |
| 3.04 | 1.75 | COc1ccc2c(c1)C(C)(C)[N+]([O-])=C2 |
| 2.97 | 1.16 | CC1(C)Cc2ccoc2C=[N+]1[O-] |
| 4.00 | 2.67 | CC1(C)Cc2c(ccc3ccccc23)C=[N+]1[O-] |
| 2.76 | 1.47 | CC1(C)Cc2ccsc2C=[N+]1[O-] |
| 2.96 | 1.98 | COc1cccc2c1C=[N+]([O-])C2(C)C |
| 2.87 | 1.61 | CC1(C)c2ccccc2C=[N+]1[O-] |
| 4.66 | 2.29 | Cc1cc2c(c(C)c1O)CCC(C)(C)[N+]([O-])=C2 |
| 4.16 | 2.69 | CC1(C)Cc2ccc3ccccc3c2C=[N+]1[O-] |
| 2.91 | 1.65 | [O-][N+]1=Cc2ccccc2CC12CCOCC2 |
| 4.18 | 1.82 | Cc1cc2c(c(C)c1O)CC(C)(C)[N+]([O-])=C2 |
